Activity calls are given as the source filed them. No cut-off for these calls is given here.
Experiments:
[1] = Inhibition of HSP90/Cdc37 interaction in human doxorubicin-resistant NCI-H460 cells assessed as reduction in cell proliferation after 48 hrs by MTT assay; conditions: NCI-H460, 48 h
Method in brief: (§1)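 Cells in log phase seeded at about 1.0 × 10^5 cells/mL in 96-well plates, left 12 h at 37 °C, 5% CO2. Compounds dissolved in DMSO, added at 2.5, 5, 10, 20 and 50 µM, 48 h exposure. Absorbance read at 570/630 nm dual wavelength. Survival expressed relative to negative control. IC50 by Bliss method (n = 5), tests done in triplicate.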

[2] = test system: A549; test: Antiproliferative activity against human A549 cells after 48 hrs by MTT assay; format: functional, cell-based; conditions: A549, 48 h; method in brief: as §1
[3] = biological target: Heat shock protein HSP 90-beta/Hsp90 co-chaperone Cdc37 (Homo sapiens) (UniProt P08238+Q16543); test: Inhibition of HSP90beta/Cdc37 interaction in human A549 cells assessed as upregulation of HSP90beta expression at 5 to 10 uM after 24 hrs by Western blot analysis; format: cell-based
Method in brief: (§2)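 A549 cells exposed for 24 h, with geldanamycin as comparator. Whole-cell lysates separated by SDS-PAGE and immunoblotted for the named proteins. β-actin used as reference.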

[4] = test system: A549; test: Induction of apoptosis in human A549 cells assessed as intracellular ROS levels at 10 uM after 24 hrs by FITC-DCF-DA-fluorescence based flow cytometry (reference value: 0.832%); format: functional
Method in brief: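 A549 cells exposed to 5 and 10 µM for 24 h, untreated cells as control. Collected, washed with ice-cold PBS and loaded with DCFH-DA in cell-free medium for 20 min at 37 °C in the dark, then washed. Fluorescence measured by flow cytometry at 485 nm excitation and 538 nm emission. Mean ± S.D. of three independent experiments.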

[5] = biological target: Heat shock protein HSP90 (Homo sapiens) (UniProt P07900+P08238); test: Inhibition of HSP90 in human A549 cells assessed as downregulation of CDK4 expression after 24 hrs by Western blot analysis; format: cell-based; method in brief: as §2
[6] = test system: A549; test: Cell cycle arrest in human A549 cells assessed as accumulation at G2 phase at 5 uM after 48 hrs by propidium iodide staining-based flow cytometry (reference value: 10.22%); format: functional
[7] = test system: A549; test: Induction of apoptosis in human A549 cells assessed as increase in number of nuclei containing condensed chromatin at 5 to 10 uM after 24 hrs by Hoechest 33258-staining based fluorescence microscopy; format: functional, cell-based
Method in brief: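 5.0 × 10^5 A549 cells per well exposed to 5 and 10 µM for 24 h, untreated cells as control. Fixed in 4% paraformaldehyde for 30 min, washed with ice-cold PBS and stained with Hoechst 33258 for 20 min in the dark. Condensed nuclei imaged by fluorescence microscopy at 350 nm excitation and 460 nm emission, 200× magnification.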

[8] = Inhibition of His-tagged full-length Hsp90 (unknown origin)/GST-tagged Cdc37M (unknown origin) interaction after 1 hr by HTRF assay; set-up: species or system Homo sapiens
Method in brief: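 TR-FRET in PBS containing 400 mM KF, pH 7.3. His-tagged full-length Hsp90 and GST-Cdc37M, each 250 nM final, incubated with compound for 1 h at 37 °C. Anti-GST-Cryptate and anti-6His-XL665 then added for a further 0.5 h at 37 °C. Excitation 320 nm, emission 665/620 nm, reported as ratio ×10,000. Negative and blank controls run in each assay.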

[9] = test system: A549; test: Cell cycle arrest in human A549 cells assessed as accumulation at S phase at 5 uM after 48 hrs by propidium iodide staining-based flow cytometry (reference value: 19.62%); format: functional
[10] = test system: A549; test: Induction of apoptosis in human A549 cells after 24 hrs by Annexin-V FITC/propidium iodide staining based flow cytometry
[11] = test system: A549; test: Induction of apoptosis in human A549 cells assessed as early apoptotic cells at 10 uM after 24 hrs by Annexin-V FITC/propidium iodide staining based flow cytometry (reference value: 0.080%)
[12] = organism: Homo sapiens; test: Inhibition of HSP90/Cdc37 interaction assessed as reversal of drug resistance by measuring ratio of IC50 for human doxorubicin-resistant NCI-H460 cells to IC50 for human NCI-H460 cells
Method in brief: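 Resistance factor is the ratio of IC50 in NCI-H460/DOX cells to IC50 in parental NCI-H460 cells. […] Values are mean ± SD of five separate experiments. Doxorubicin serves as the positive control.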

[13] = biological target: Heat shock protein HSP 90-alpha/Hsp90 co-chaperone Cdc37 (Homo sapiens) (UniProt P07900+Q16543); test: Inhibition of HSP90alpha/Cdc37 interaction in human A549 cells assessed as upregulation of HSP90alpha expression at 5 to 10 uM after 24 hrs by Western blot analysis; format: cell-based; method in brief: as §2
[14] = test system: A549; test: Induction of apoptosis in human A549 cells assessed as early apoptotic cells at 5 uM after 24 hrs by Annexin-V FITC/propidium iodide staining based flow cytometry (reference value: 0.080%)
[15] = test system: A549; test: Induction of apoptosis in human A549 cells assessed as late apoptotic cells at 5 uM after 24 hrs by Annexin-V FITC/propidium iodide staining based flow cytometry (reference value: 0.030%)

Chain of Heat shock protein HSP 90-alpha/Hsp90 co-chaperone Cdc37 (Homo sapiens) (Q16543 whole entry, looked up, other chains not shown): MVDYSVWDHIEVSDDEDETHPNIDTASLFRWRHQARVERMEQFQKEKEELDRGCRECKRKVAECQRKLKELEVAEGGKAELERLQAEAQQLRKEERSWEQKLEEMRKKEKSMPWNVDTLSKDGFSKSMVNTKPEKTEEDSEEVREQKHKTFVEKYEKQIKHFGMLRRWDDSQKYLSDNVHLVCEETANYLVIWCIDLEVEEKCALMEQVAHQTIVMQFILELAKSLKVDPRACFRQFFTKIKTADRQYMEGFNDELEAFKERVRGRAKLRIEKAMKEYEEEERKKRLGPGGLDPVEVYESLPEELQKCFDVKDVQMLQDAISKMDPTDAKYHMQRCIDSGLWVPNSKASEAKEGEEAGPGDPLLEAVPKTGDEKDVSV

CCOC(=O)[C@@]1(C)CC[C@]2(C)CC[C@]3(C)C(=CC(=O)[C@@H]4[C@@]5(C)CC[C@H](OC(=O)CCC(=O)Nc6nc7ccc(F)cc7s6)C(C)(C)[C@@H]5CC[C@]43C)[C@@H]2C1
IC50 [1]: 10.1 µM
IC50 [2]: 4.04 µM
inhibition [3]: Active
Activity [4]: 67.5%
inhibition [5]: Dose-dependent effect
Activity [6]: 12.98%
Activity [7]: Dose-dependent effect
IC50 [8]: 0.14 µM
Activity [9]: 34.09%
Activity [10]: Dose-dependent effect
Activity [11]: 14%
Ratio IC50 [12]: 1.36
inhibition [13]: Active
Activity [14]: 8.45%
Activity [15]: 3.84%

— ChEMBL document CHEMBL4219101, “Discovery of 18β-glycyrrhetinic acid conjugated aminobenzothiazole derivatives as Hsp90-Cdc37 interaction disruptors that inhibit cell migration and reverse drug resistance” (Bioorg Med Chem, 2018)
